# Source: publication PMC5736852 (British Journal of Clinical Pharmacology, 2017)
# Where two headings read alike, the source gives them in different places. Marks after values point to notes of the source that are not given here.
# What was measured:
# [1] = cited from earlier work
# [2] = Exposure–safety logistic regression; type: in vivo, human
# In short: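 Cancer patients (Western and Japan/East Asia) took oral test compound for 7 days in 21-day cycles, fasting from 2 h before to 1 h after dosing. Plasma levels were measured by LC/MS/MS. Per-patient time-averaged AUC per day covered dosing start to onset of worst-grade toxicity, from actual doses and individual CL/F from a two-compartment population PK model. Incidence (n = 591/593/594) was regressed logistically on log-transformed AUC.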
# [3] = Global population pharmacokinetic analysis of alisertib in cancer patients; type: in vivo, human; details: for half-life: human, plasma, oral
# [4] = Western patients, cited from earlier work
# [5] = East Asian patients, b.i.d. dosing
# [6] = 30 mg b.i.d., patients in East Asia
# [7] = 50 mg b.i.d., patients in East Asia
# [8] = 50 mg b.i.d., patients in the West
structure (smiles),measurement,setting,value
COc1cc(Nc2ncc3c(n2)-c2ccc(Cl)cc2C(c2c(F)cccc2OC)=NC3)ccc1C(=O)O [alisertib],patients who discontinued alisertib owing to treatment-emergent AEs,"[1]; East Asian patients, 30 mg b.i.d., two of 30 patients",6.7%
same,half-life,[1]; [5],15 to 17 h
same,median Tmax,[1]; [5],2 to 3 h
same,maximum tolerated dose (MTD),"[1]; East Asian patients, b.i.d. for 7 days in 21-day cycles",30 mg
same,higher geometric mean steady-state systemic exposure in East Asian patients,[1]; East Asian vs Western patients,approximately 70%
same,mean CL/F in East Asian patients lower than in Western patients,[1]; East Asian vs Western patients,approximately 40%
same,estimated population mean time-averaged AUC,[2]; [6],14.23 μM*h day^–1
same,estimated probability of grade ≥2 diarrhoea,[2]; [6],12%
same,estimated probability of grade ≥2 stomatitis,[2]; [6],6.5%
same,estimated probability of grade ≥3 neutropenia,[2]; [6],37%
same,estimated population mean time-averaged AUC,[2]; [7],23.72 μM*h day^–1
same,estimated probability of grade ≥2 diarrhoea,[2]; [7],17%
same,estimated probability of grade ≥2 stomatitis,[2]; [7],13%
same,predicted probability of grade ≥3 neutropenia,[2]; [7],46%
same,estimated population mean time-averaged AUC,[2]; [8],15.63 μM*h day^–1
same,estimated probability of grade ≥2 diarrhoea,[2]; [8],13%
same,estimated probability of grade ≥2 stomatitis,[2]; [8],7%
same,predicted probability of grade ≥3 neutropenia,[2]; [8],39%
same,GM (CV) dose-normalized alisertib AUC(0–τ),"[3]; Asian patients in Asia, n = 59",797 (45%) nM.h
same,GM (CV) dose-normalized alisertib AUC(0–τ),"[3]; Asian patients in the West, n = 8",475 (43%) nM.h
same,"geometric mean (%CV) dose-normalized alisertib AUC0–τ,ss","[3]; Region East, All (Japanese, Korean, Chinese), n = 59",797 (45) nM.h mg^–1
same,"geometric mean (%CV) dose-normalized alisertib AUC0–τ,ss","[3]; Region East, Chinese, n = 22",752 (48) nM.h mg^–1
same,"geometric mean (%CV) dose-normalized alisertib AUC0–τ,ss","[3]; Region East, Japanese, n = 23",799 (34) nM.h mg^–1
same,"geometric mean (%CV) dose-normalized alisertib AUC0–τ,ss","[3]; Region East, Korean, n = 13",885 (53) nM.h mg^–1
same,"geometric mean (%CV) dose-normalized alisertib AUC0–τ,ss","[3]; Region West, All non-Asian races, n = 604",482 (43) nM.h mg^–1
same,"geometric mean (%CV) dose-normalized alisertib AUC0–τ,ss","[3]; Region West, All, n = 612",482 (43) nM.h mg^–1
same,"geometric mean (%CV) dose-normalized alisertib AUC0–τ,ss","[3]; Region West, Asian, n = 8",475 (43) nM.h mg^–1
same,"geometric mean (%CV) dose-normalized alisertib AUC0–τ,ss","[3]; Region West, Black, n = 33",462 (57) nM.h mg^–1
same,"geometric mean (%CV) dose-normalized alisertib AUC0–τ,ss","[3]; Region West, White, n = 556",482 (43) nM.h mg^–1
same,"BSAV1, effect of BSA on V1/F, pop value",[3]; final model,0.899
same,"CL/F, V1/F, V2/F and Q/F lower in the East Asian region",[3]; final model,34.1%
same,"KTR, transit compartment rate constant, pop value",[3]; final model,4.17 1 h^–1
same,"V1/F, apparent central volume, pop value",[3]; final model,54.3 L
same,"V2/F, apparent peripheral volume, pop value",[3]; final model,28.7 L
same,net mean transit time for oral absorption,[3]; final model,0.96 h
same,"CL/F, apparent clearance, pop value",[3]; final model (analysis data set n = 422),4.11 l h^–1
same,higher bioavailability (F) in East Asian region compared with Western patients,"[3]; final model, covariate effect of region on F",52%
same,"RGNF, effect of region, pop value","[3]; final model, affected parameters multiplied by (1–0.341) for East Asian region",−0.341 ^a
same,half-life,"[3]; population alpha half-life, final model",1.71 h
same,half-life,"[3]; population beta half-life, final model",15.1 h
same,GM (CV) dose-normalized alisertib AUC(0–τ),"[3]; non-Asian patients in the West, n = 604",482 (43%) nM.h
same,maximum tolerated dose (MTD),[4]; b.i.d. for 7 days in a 21-day cycle,50 mg
same,median Tmax,[4]; postdose,2 to 3 h
same,mean steady-state half-life following multiple dosing,[4],19 to 23 h
